The record followed here is ChEMBL document CHEMBL2176975, “Novel toll-like receptor 2 ligands for targeted pancreatic cancer imaging and immunotherapy” (J Med Chem, 2012).

The structures appear in SMILES notation. Non-standard residues stand in square brackets, D forms with d. Residues, ends and D or L forms follow the SMILES beside them. *: point of attachment. Propyl(2R-PamO,3-PamO) = CCCCCCCCCCCCCCCC(=O)OC[C@H](C*)OC(=O)CCCCCCCCCCCCCCC; X1 = CC(=O)NCCCOCCOCCOCCCNC(=O)COCC(=O)*; Palmitoyl = CCCCCCCCCCCCCCCC(=O)*

What is called Ki is the dissociation constant of the complex between target and ligand, obtained from inhibition or displacement. Higher therefore signals weaker binding. Usually EC50 stands for the midpoint of the concentration-response curve.

Data set [1] concerns the target T1, Toll-like receptor 2 (Homo sapiens, UniProt O60603). In words: Displacement of Eu-DTPA from human TLR2 expressed in HEK293 cells after 1 hr. The data set is classed as cell-based. Summed up:
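Live-cell europium TRF competition binding in HEK-293/hTLR2 (poly-D-lysine plates) or SU.86.86 cells grown 2 days to ~80% confluence. Unlabeled ligand 1 μM to 0.01 nM plus 90 nM Eu-DTPA-labeled tracer, 1 h at 37°C; three washes, enhancement solution 30 min at 37°C, read at 340 nm excitation/615 nm emission with time delay.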

The target in data set [2] is T1, Toll-like receptor 2. In words: Agonist activity at human TLR2 expressed in HEK293 cells assessed as induction of NF-kappaB signaling after 24 hrs by luminescence based luciferase reporter gene assay relative to 1 ug/mL of SAA. The data set is classed as functional, cell-based. The gist of the method: (§1)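 HEK-293/hTLR2 reporter cells transiently transfected with NF-κB-luciferase plasmid pNifty-Luc, stimulated 24 h with test compound at 1 μg/mL; luciferin-induced luminescence read. Fold enhancement taken versus serum amyloid A at 1 μg/mL or 10 μg/mL; n = 4.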
On the technique in general: In a reporter assay the amount or activity of a reporter protein is the signal.

The species named for data set [3] is Mus musculus. In words: Immunomodulatory activity in Trp1455/9M peptide immunized C57BL/6 mouse assessed as Trp1455/9M specific CD8+ T cells in blood at 50 ug using Trp1455/9M/ H-2Db staining measured after 34 of immunization by FACS analysis. Format: functional, T-cell. The gist of the method: (§2)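 C57BL/6 mice, 6-8 weeks, immunized iv with 100 μg Trp1 455/9M peptide, 50 μg anti-CD40 antibody and 50 μg TLR2 agonist in 200 μL. Submandibular blood on days 7, 21, 34, red cells lysed, stained 40 min on ice with CD8a antibody, Trp1 455/9M/H-2Db tetramer and anti-MHC II; % tetramer-positive CD8+ cells by flow cytometry; three mice per group, mean and SD.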
(In general: In flow cytometry, cells or beads pass a laser one at a time.)

Data set [4] addresses T1, Toll-like receptor 2. The data set can be described thus: Agonist activity at human TLR2 expressed in HEK293 cells assessed as induction of NF-kappaB signaling after 24 hrs by luminescence based luciferase reporter gene assay relative to 10 ug/mL of SAA. Format: functional, cell-based. Summed up:
as §1

The target of data set [5] is T1, Toll-like receptor 2. In words: Agonist activity at human TLR2 expressed in HEK293 cells assessed as induction of NF-kappaB signaling after 24 hrs by luminescence based luciferase reporter gene assay. The data set is classed as functional, cell-based.
The species named for data set [6] is Mus musculus. The data set can be described thus: Immunomodulatory activity in Trp1455/9M peptide immunized C57BL/6 mouse assessed as Trp1455/9M specific CD8+ T cells in blood at 50 ug using Trp1455/9M/ H-2Db staining measured after 21 of immunization by FACS analysis. Format: functional, T-cell. The gist of the method: as §2
Data set [7] is filed under the species Mus musculus. In words: Immunomodulatory activity in Trp1455/9M peptide immunized C57BL/6 mouse assessed as Trp1455/9M specific CD8+ T cells in blood at 50 ug using Trp1455/9M/ H-2Db staining measured after 7 of immunization by FACS analysis. Format: functional, T-cell. The gist of the method:
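C57BL/6 mice, 6-8 weeks old, immunized i.v. (200 μL) with a mixture of 100 μg Trp1_455/9M peptide, 50 μg anti-CD40 antibody (FGK45.5) and 50 μg TLR2 agonist. Submandibular blood taken, red cells lysed with ammonium chloride, stained 40 min on ice with CD8a, Trp1_455/9M/H-2Db tetramer and anti-MHC class II. Tetramer+ % of CD8+ cells read by flow cytometry; three mice per group.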

For data set [8], the species on record is Mus musculus. In words: Toxicity in Trp1455/9M peptide immunized C57BL/6 mouse at 50 ug measured after 34 of immunization. The data set is classed as organism-based. To be noted: in vivo.

T1 sequence (O60603 whole entry): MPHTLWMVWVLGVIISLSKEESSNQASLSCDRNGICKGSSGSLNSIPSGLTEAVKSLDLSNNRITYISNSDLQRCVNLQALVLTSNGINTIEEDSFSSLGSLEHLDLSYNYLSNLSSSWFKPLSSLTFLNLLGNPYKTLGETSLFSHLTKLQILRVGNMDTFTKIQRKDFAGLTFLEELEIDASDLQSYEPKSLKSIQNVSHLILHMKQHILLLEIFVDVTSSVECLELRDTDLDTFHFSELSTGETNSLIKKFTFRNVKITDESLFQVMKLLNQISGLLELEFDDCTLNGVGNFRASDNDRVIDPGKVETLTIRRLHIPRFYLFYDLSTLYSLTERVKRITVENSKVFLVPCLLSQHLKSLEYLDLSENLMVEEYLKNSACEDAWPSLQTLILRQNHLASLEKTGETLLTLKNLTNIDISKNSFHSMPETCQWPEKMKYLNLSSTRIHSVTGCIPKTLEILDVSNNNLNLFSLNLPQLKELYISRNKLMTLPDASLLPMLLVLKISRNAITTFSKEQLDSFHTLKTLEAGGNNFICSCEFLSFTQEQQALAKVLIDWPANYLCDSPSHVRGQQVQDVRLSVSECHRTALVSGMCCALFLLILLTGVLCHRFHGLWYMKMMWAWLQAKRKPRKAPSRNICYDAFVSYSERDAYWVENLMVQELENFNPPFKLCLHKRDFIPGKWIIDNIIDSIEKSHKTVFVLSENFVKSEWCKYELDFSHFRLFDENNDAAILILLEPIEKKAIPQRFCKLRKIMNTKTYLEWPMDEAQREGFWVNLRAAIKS

In the case of `CCCCCCCCCCCCCCCC(=O)OC[C@H](CSC[C@H](NC(=O)COCC(=O)NCCCOCCOCCOCCCNC(C)=O)C(=O)NCC(=O)N[C@H](CO)C(=O)NCCCOCCOCCOCCCNC(=O)COCC(N)=O)OC(=O)CCCCCCCCCCCCCCC`, the Ki at Toll-like receptor 2 [1] is 25 nM. Moreover, the fold change (FC) turned out to be 14 at Toll-like receptor 2 [2] and 5.2 on Toll-like receptor 2 [4]. In addition, the Activity in the data set listed under Mus musculus [3] is listed as 6.63%; in the data set listed under Mus musculus [6], 14.6%; in the data set filed under Mus musculus [7] it was 49.6%; in the data set filed under Mus musculus [8], “Non-toxic”. Also, the EC50 on Toll-like receptor 2 [5] came out at 20 nM.
Regarding `CCCCCCCCCCCCCCCC(=O)OC[C@H](CSC[C@H](N)C(=O)N[C@@H](CO)C(=O)N[C@@H](CCCCN)C(=O)N[C@@H](CCCCN)C(=O)N[C@@H](CCCCN)C(=O)N[C@@H](CCCCN)C(=O)O)OC(=O)CCCCCCCCCCCCCCC` (H-C(Propyl(2R-PamO,3-PamO))SKKKK-OH), the Activity in the data set listed under Mus musculus [3] is given as 11.3%; in the data set filed under Mus musculus [6], 18.4%; in the data set listed under Mus musculus [7], 56.6%; in the data set listed under Mus musculus [8], “Non-toxic”. For the same compound, the EC50 on Toll-like receptor 2 [5] worked out at 3.7 nM.
In the case of `CCCCCCCCCCCCCCCC(=O)N[C@@H](CSC[C@@H](COC(=O)CCCCCCCCCCCCCCC)OC(=O)CCCCCCCCCCCCCCC)C(=O)N[C@@H](CO)C(=O)N[C@@H](CCCCN)C(=O)N[C@@H](CCCCN)C(=O)N[C@@H](CCCCN)C(=O)N[C@@H](CCCCN)C(=O)O` (Palmitoyl-C(Propyl(2R-PamO,3-PamO))SKKKK-OH), the Activity is given as 10.2% in the data set filed under Mus musculus [3], 16.8% in the data set listed under Mus musculus [6] and “Non-toxic” in the data set listed under Mus musculus [8]. Moreover, the EC50 on Toll-like receptor 2 [5] was 23 nM.
For the compound `CCCCCCCCCCCCCCCC(=O)OC[C@H](CSC[C@H](NC(=O)COCC(=O)NCCCOCCOCCOCCCNC(C)=O)C(=O)NCC(=O)N[C@@H](CO)C(=O)N[C@@H](CCC(N)=O)C(=O)N[C@@H](CC(N)=O)C(=O)N[C@@H](CC(C)C)C(=O)N[C@@H](C)C(=O)N[C@@H](CO)C(=O)N[C@@H](CC(C)C)C(=O)N[C@@H](CCC(=O)O)C(=O)N[C@@H](CCC(=O)O)C(N)=O)OC(=O)CCCCCCCCCCCCCCC` (X1-C(Propyl(2R-PamO,3-PamO))GSQNLASLEE-NH2), the fold change (FC) on Toll-like receptor 2 [2] came out at 13; on Toll-like receptor 2 [4], 4.8.
Consider `CCCCCCCCCCCCCCCC(=O)OC[C@H](CSC[C@H](NC(=O)COCC(=O)NCCCOCCOCCOCCCNC(C)=O)C(=O)N[C@H](CO)C(=O)N[C@H](CCCNC(=N)N)C(=O)N[C@H](Cc1ccccc1)C(=O)N[C@H](CC(=O)O)C(=O)N[C@H](CCC(=O)O)C(=O)N[C@H](CC(=O)O)C(=O)N[C@H](CC(=O)O)C(=O)N[C@H](CC(C)C)C(=O)N[C@H](CCC(=O)O)C(N)=O)OC(=O)CCCCCCCCCCCCCCC` (X1-C(Propyl(2R-PamO,3-PamO))[dS][dR][dF][dD][dE][dD][dD][dL][dE]-NH2), for which the fold change (FC) at Toll-like receptor 2 [2] was 11; on Toll-like receptor 2 [4], 4.2.
